Screens: PubChem BioAssay, several laboratories
Only some compounds are listed: those with a hit (about 5.5% of all), similar ones and a draw of the others.
WT yeast gro inh – growth inhibition of WT yeast, mitochondrial fusion screen; mitochondrial fusion phenotypic screen, WT strain; AID 1362; 190,000 compounds, 2.1% hits; inhibition, % at 10 µM; in the data active = inhibition above about 58%; tested in S. cerevisiae
Yeast life ext – extends the lifespan of yeast; S. cerevisiae growth with nicotinamide, OD615; deaD strain in restrictive glucose medium; inhibition of the nicotinamide effect, % at 10 µM; 130,000 compounds, 0.68% hits;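 active = inhibition above a set limit, placed 3 SD over the median of all compounds, cut at about 26% in these data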;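 note: 0% = nicotinamide-treated wells and 100% = cells grown without nicotinamide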
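Assay system: engineered S. cerevisiae DeaD replicative-lifespan strain, galactose-grown log-phase cells; Buffer or medium: CSMM-D glucose medium, restrictive; Probe or stimulus: nicotinamide 1.5 mM; Compound: single dose 10 µM compound, 0.25% DMSO; Schedule: 4 h preincubation then 48 h treatment at 30 °C; Technique: OD615 measurement.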
Yeast growth inh – reduces growth of yeast BB579 in restrictive medium; AID 804; S. cerevisiae BB579 growth, OD615, 48 h; 140,000 compounds, 0.51% hits; inhibition, % at 10 µM;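 active = inhibition above a set limit, 3 SD over the mean compound inhibition, cut at about 44% in these data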
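Material: Saccharomyces cerevisiae DeaD strain BB579, replicative lifespan model yeast; buffer or medium: CSMM-D restrictive synthetic medium containing dextrose (glucose); compound: 10 µM single dose, DMSO 0.25%; timing: 48 h compound exposure at 30 °C after 4 h preincubation; signal: turbidity as optical density at 615 nm; benchmarks: positive control amphotericin B 10 µg/mL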
RAM inhibit – yeast RAM network inhibition; 190,000 compounds, 1.8% hits; inhibition, % at 50 µM; S. cerevisiae dse1pr::URA3 reporter, 5-FOA growth OD615, 2 d; analog-sensitive cbk1-as2 kinase mutant strain;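 active = inhibition above a set limit, 3 SD over mean compound inhibition, cut at about 8.4% in these data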;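 note: 0% = DMSO-only wells with no growth and 100% = 10 µM 1-NA-PP1 full growth; inhibition rescues growth on 5-FOA so higher OD means more RAM inhibition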
KCC2 mod – modulators of human KCC2 chloride dependent transport | 190,000 compounds, 2.2% hits | KCC2 cells, thallium flux FluoZin-2 fluorescence | B-score of Tl+ flux slope (higher = more flux/activation; lower = inhibition) at 10 µM | AID 1456;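 active = thallium flux slope and its plate-corrected score both differing from the plate sample mean at a set confidence after two filtering rounds, in either direction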;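 note: slope of fluorescence scaled to starting intensity during 10 to 20 s after thallium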
Target sequence (Q9H2X9 whole entry, looked up): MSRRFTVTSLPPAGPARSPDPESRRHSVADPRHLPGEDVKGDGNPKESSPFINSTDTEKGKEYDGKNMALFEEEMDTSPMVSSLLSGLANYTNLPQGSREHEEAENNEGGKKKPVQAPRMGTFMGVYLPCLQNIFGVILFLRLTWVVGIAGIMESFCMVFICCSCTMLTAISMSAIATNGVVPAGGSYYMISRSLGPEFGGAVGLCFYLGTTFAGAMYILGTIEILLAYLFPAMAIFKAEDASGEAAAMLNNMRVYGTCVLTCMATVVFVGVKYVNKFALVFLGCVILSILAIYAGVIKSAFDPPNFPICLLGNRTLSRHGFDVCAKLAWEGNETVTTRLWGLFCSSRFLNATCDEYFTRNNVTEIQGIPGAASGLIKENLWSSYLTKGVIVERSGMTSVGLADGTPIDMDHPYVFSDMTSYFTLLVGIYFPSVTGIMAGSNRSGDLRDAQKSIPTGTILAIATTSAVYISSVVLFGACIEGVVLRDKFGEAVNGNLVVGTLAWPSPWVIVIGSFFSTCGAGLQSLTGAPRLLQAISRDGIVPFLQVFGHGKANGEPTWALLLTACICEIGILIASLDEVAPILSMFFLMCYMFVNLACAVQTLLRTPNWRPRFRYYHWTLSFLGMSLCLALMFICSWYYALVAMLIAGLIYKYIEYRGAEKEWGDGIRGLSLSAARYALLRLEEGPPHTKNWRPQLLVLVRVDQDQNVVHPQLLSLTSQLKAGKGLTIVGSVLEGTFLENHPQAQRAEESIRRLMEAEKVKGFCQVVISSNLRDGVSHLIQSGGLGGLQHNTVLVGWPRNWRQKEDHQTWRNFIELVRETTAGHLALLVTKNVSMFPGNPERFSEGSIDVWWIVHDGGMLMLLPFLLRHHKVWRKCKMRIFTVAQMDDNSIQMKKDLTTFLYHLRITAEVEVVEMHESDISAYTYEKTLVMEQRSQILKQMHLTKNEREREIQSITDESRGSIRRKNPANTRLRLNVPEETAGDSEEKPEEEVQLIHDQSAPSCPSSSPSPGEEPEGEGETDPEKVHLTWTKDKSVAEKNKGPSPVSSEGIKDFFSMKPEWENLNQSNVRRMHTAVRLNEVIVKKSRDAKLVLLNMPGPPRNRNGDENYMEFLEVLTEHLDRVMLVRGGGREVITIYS
KCC2 sec1 – confirmation of human KCC2 transport modulators | shares compounds with KCC2 mod | HEK293-KCC2, thallium flux, FluoZin2 fluorescence; stronger effect = higher value | normalised thallium flux (F/F0 slope) at 10 µM | 3,700 compounds, 15% hits;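 active = thallium flux slope above the same plate's solvent-only control mean plus 3 SD; inconclusive = the two replicate wells disagree; inactive = no significant difference from solvent-only control wells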
KCC2 bumet counter – bumetanide-insensitive thallium flux in KCC2 cells with ouabain, counter-screen | shares compounds with KCC2 mod | HEK293-KCC2 + bumetanide/ouabain, thallium flux FluoZin2; stronger effect = higher value | normalized thallium flux at 10 µM | 3,700 compounds, 49% hits | AID 1714;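 active = thallium entry rate above the same plate's blocked-transporter control wells by more than 3 SD; inconclusive = the two repeat wells disagree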;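 note: raw slope of fluorescence over initial fluorescence between 10 and 20 s after thallium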
KCC2 secondary2 – confirmation of human KCC2 transport modulators; 3,700 compounds, 23% hits; normalized thallium flux at 10 µM; HEK293-KCC2, thallium flux FluoZin2 fluorescence; actives lie on both sides; F/F0 rise rate, 10–20 s post-thallium; shares compounds with KCC2 mod;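 active = thallium flux slope more than 3 SD above or below the plate's solvent-only control mean, mostly below; inconclusive = the two repeat wells disagreed; inactive = no significant shift from solvent-only controls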;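 note: raw slope with 0.1% DMSO as baseline and bumetanide as block control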
HEK293 Tl flux – counter-screen for KCC2 modulators: effect in parental HEK293 cells; AID 1716; shares compounds with KCC2 mod; 3,700 compounds, 46% hits; thallium flux rate (normalised fluorescence) at 10 µM; thallium flux FluoZin2, ouabain; baseline-ratio fluorescence slope, 10–20 s after thallium;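 active = thallium flux rate significantly above the same plate's solvent-only control wells, beyond their mean plus 3 SD; inconclusive = the two replicate wells gave conflicting results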
KCC2 retest ouab – modulates human KCC2 on retest with ouabain. shares compounds with KCC2 mod. HEK293-KCC2, thallium flux FluoZin2 fluorescence; bidirectional: low = inhibitor, high = activator. raw Tl+ flux slope (below DMSO = inhibition, above = activation) at 10 µM. 3,700 compounds, 48% hits;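 active = thallium flux slope beyond 3 SD from same-plate DMSO control mean in most replicates, usually higher, sometimes lower; inconclusive = repeat tests gave conflicting results; inactive = no significant difference from controls in most replicates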;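 note: slope of initial-normalized fluorescence between seconds 10 and 20 after thallium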
HEK counter2 – parental HEK flux effect, counter-screen 2. HEK293 parental, thallium flux FluoZin-2 fluorescence slope. 3,700 compounds, 33% hits. shares compounds with KCC2 mod. AID 1718. thallium flux slope at 10 µM;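 active = thallium flux slope above the same plate's solvent-control mean plus 3 SD in both duplicate wells; inconclusive = duplicate wells that disagreed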;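 note: run without ouabain in cells lacking the KCC2 cotransporter; slope of fluorescence scaled to its starting value between 10 and 20 s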
An asterisk follows results filed as active; ? = inconclusive; . = not tested or not shown.

SMILES	WT yeast gro inh	Yeast life ext	Yeast growth inh	RAM inhibit	KCC2 mod	KCC2 sec1	KCC2 bumet counter	KCC2 secondary2	HEK293 Tl flux	KCC2 retest ouab	HEK counter2
C/C(=N\NC(=S)NCc1ccccc1)c1ccco1	32	.	.	0	13*	0.012	0.019*	0.038	?	0.029*	0.012
COc1nc(OCC#N)nc(N(C)C)n1	-4	-2	-40	1	1.2	.	.	.	.	.	.
CCCN(CC(=O)Nc1ccccc1Br)CC(=O)Nc1ccc(F)c(F)c1F	3	5	-23	1	-1.6	.	.	.	.	.	.
COc1cccc(-c2cc(C(=O)Nc3ccccc3SC)no2)c1	-4	5	-40	8	1.2	.	.	.	.	.	.
CC(=O)Nc1ccc(S(=O)(=O)N2CCN(Cc3cccc([N+](=O)[O-])c3)CC2)cc1	0	.	.	-1	0.54	.	.	.	.	.	.
CC1(C(=O)Nc2nnc(C(C)(C)C)s2)Cc2ccccc2C(=O)O1 (stereo not drawn)	-6	3	-6	2	.	.	.	.	.	.	.
O=C(Nc1cc(Cl)ccc1Oc1ccccc1)c1ccccc1F	58	-5	-21	1	0.68	.	.	.	.	.	.
c1ccc(-c2nnnc3ccccc23)cc1	-3	-1	-13	3	2.1	.	.	.	.	.	.
CS/C(N)=N/N=C/c1cc(Br)cc(Br)c1O	.	.	.	.	-0.056	.	.	.	.	.	.
CC1CC(=O)c2cnc(Nc3cccc(C(F)(F)F)c3)nc2C1 (stereo not drawn)	1	-8	-40	2	-3*	0.012*	?	0.034	0.0081	0.023	0.011
CC(=O)c1c(C)nc(-c2ccc(Cl)cc2)nc1N=CN(C)C	-12	-8	19	-1	.	0.0054	0.0043	0.033	0.0079	0.019	0.011
O=C(CSc1ncnc2c1oc1ccccc12)NC1CCCCC1	2	-6	-23	1	-3.8*	0.0095	0.0057	?	0.0067	0.02*	0.011
CC(C)c1nnc(NC(=O)Cn2nc(-c3ccc4c(c3)OCCO4)ccc2=O)s1	6	-2	-30	3	1.2	.	.	.	.	.	.
CCOc1ccccc1N1CCN(CC(=O)NCCc2ccc(S(N)(=O)=O)cc2)CC1	-2	.	.	1	0.8	.	.	.	.	.	.
COC(=O)c1sc(NC(=S)NC(=O)c2ccc(F)cc2)nc1C	-3	.	.	2	0.018	.	.	.	.	.	.
COc1ccc(Cl)cc1C(=O)CSc1nc(N)cc(N)n1	-7	-9	-3	0	-8.7*	0.0075	0.0057	0.029	0.0064	0.027	0.01
CC1=NN(C(C#N)c2c(C)nn(Cc3ccccc3)c2C)C(C)(C)C1 (stereo not drawn)	1	.	.	1	0.022	.	.	.	.	.	.
CC(C)(C)c1cc(=O)n(-c2ccccc2)[nH]1	-6	12	-42	0	.	.	.	.	.	.	.
CCOC(=O)c1c(-n2cnnn2)sc2c1CCCC2	.	.	.	.	-2.8	.	.	.	.	.	.
O=C(/C=C/c1ccc(Br)cc1)NC(=S)NNC(=O)c1ccco1	5	.	-33	6	3.9*	0.01	0.01*	0.034	?	0.022	0.011
N#Cc1c(-c2ccc(C(F)(F)F)cc2)cc(-c2ccccc2)[nH]c1=S	5	0	-26	3	5*	0.02*	0.022*	0.04	?	0.029*	0.024*
Cc1ccc2c(Cl)cc(Cl)c(OCC(=O)N(C(C)C)C(C)C)c2n1	33	.	.	2	4*	0.016	0.014*	0.028	0.011*	0.019	0.012
O=C(NC(=S)N1CCN(C/C=C/c2ccccc2)CC1)c1ccco1	7	.	.	0	4.2*	0.0055	0.015*	0.033	0.014*	?	0.016*
CCC(CC)C1C(C#N)=C(N)Oc2n[nH]c(C)c21 (stereo not drawn)	-9	11	-44	1	.	0.011	0.0072	0.032	0.0036	0.016*	0.011
O=C(c1ccc(CS(=O)(=O)c2c(Cl)cccc2Cl)o1)N1CCCC1	-1	-9	-14	0	-3.3	.	.	.	.	.	.
SMILES	WT yeast gro inh	Yeast life ext	Yeast growth inh	RAM inhibit	KCC2 mod	KCC2 sec1	KCC2 bumet counter	KCC2 secondary2	HEK293 Tl flux	KCC2 retest ouab	HEK counter2
CCCCCCCCCCNC(=O)C(=O)Nc1ccccn1	10	3	-37	8	.	0.011	0.0068	0.033	0.0098*	0.02	0.013*
Cc1cccc(Nc2nnc(SCC(=O)c3ccc(Br)s3)s2)c1C	51	1	-48	4	-4.3*	?	?	0.027*	0.0075	0.011*	0.011
CCOCCCn1c(=S)[nH]c2ncccc2c1=O	14	-14	-16	0	5.3*	0.0064	0.017*	0.037	0.018*	?	0.021*
COc1ccc(C/C(C)=N/NC(=S)Nc2ccc(Cl)cc2)cc1	.	.	.	.	2	.	.	.	.	.	.
CCOC(=O)c1[nH]c(C)c(C(=O)OCCOc2cccc(C)c2)c1C	-4	1	-7	6	-0.47	.	.	.	.	.	.
S=c1[nH]nc(-c2cccnc2)n1/N=C/c1ccc(Br)s1	-8	1	-7	2	23*	0.011	0.055*	0.033	0.011*	0.028	0.012*
COc1ccc(C)cc1S(=O)(=O)Nc1cc(Cl)ccc1Cl	8	.	-30	3	9*	0.017	0.013*	0.031	0.012*	0.02	0.013*
CC(=O)c1cc(N2CCOCC2)ccc1[N+](=O)[O-]	-1	.	.	2	0.53	.	.	.	.	.	.
COc1ccc(-c2cn(-c3ccc(C)cc3)c(=O)n2CC(=O)Nc2ccc(OC)cc2OC)cc1	-5	-18	-50	6	.	0.0067	0.0043	0.029	0.0078	0.017	0.011
CCNc1nc(NCC)n2c(SCC(=O)c3ccccc3Cl)nnc2n1	1	.	.	7	-0.43	.	.	.	.	.	.
CC(NC(=O)Cc1cccs1)c1ccc2c(c1)OCO2 (stereo not drawn)	1	1	-43	2	1.7*	0.009	0.0068	0.032	0.0043	0.021	0.011
CN(C)S(=O)(=O)c1cccc(NC(=S)N/N=C/c2ccco2)c1	.	.	.	.	6.3*	0.0067	0.0075*	0.027	0.0094*	0.019	0.012*
